From publication PMC6697619 (Cell chemical biology, 2019)
“And” between values parts separate entries of the source, which are not always exact repeats. Equal values may be shown once. “Also recorded” adds a separate entry of the source. Read-outs that look alike come from different tables or passages of the source.

What was measured:
[1] = system: normal colon cells (CoN, ATCC CRL-1790); assay: XTT cell viability assay, normal colon cells; type: cell-based, human; conditions: read-out: GI50 normal colon
[2] = system: HCT-116 colorectal cancer cells; assay: XTT cell viability assay, HCT-116; type: cell-based, human; conditions: for GI50: read-out: GI50 HCT-116
[3] = system: HIV TAR; assay: DSF specificity screen, HIV TAR; type: binding; conditions: 5 μM compound, up to 5-fold molar excess
How it was run: (§1)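 Thermal melt by DSF with SYBR Green: each RNA was exposed to 5 μM test compound and its Tm was determined. Melts were run continuously up to 99°C at 0.09°C/s, with 5 acquisitions per °C and 0.75 s integration. Tm was taken as the half-denatured temperature from a 4PL sigmoidal fit of fluorescence against temperature.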

[4] = system: pre-miR-638; assay: DSF specificity screen, pre-miR-638; type: binding; conditions: 5 μM compound, up to 5-fold molar excess
How it was run: as §1

[5] = system: tRNA (Lys,3); assay: DSF specificity screen, tRNA; type: binding; conditions: 5 μM compound, up to 5-fold molar excess
How it was run: as §1

[6] = biological target: Dicer-mediated processing of pre-miR-21 (Homo sapiens, UniProt Q9UPY3); assay: Dicer processing assay; type: biochemical; conditions: for shift in Tm in the presence of Dicer: vs DMSO only control
[7] = system: PDCD4; assay: RT-qPCR of PDCD4 transcript in HCT-116 cells; type: cell-based, human
[8] = system: miR-21; assay: RT-qPCR of miR-21 expression in HCT-116 cells; type: cell-based, human; conditions: 50 nM, within 2 hours post-treatment
How it was run: (§2)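 HCT-116 cells at 50–60% confluence were given 50 nM test compound, and RNA was extracted at time points from 0 to 24 h. miRNAs were quantified by RT-qPCR with LNA primers: 95°C 10 min, then 45 cycles of 95°C 10 s, 60°C 1 min and 95°C 10 s. U6 snRNA served as reference and UniSp6 as spike-in control; run in triplicate.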

[9] = system: miRs -1246, -203a-3p, -200b-3p, -361; assay: RT-qPCR of other miRs in HCT-116 cells; type: cell-based, human; conditions: 50 nM, 0-24 h
How it was run: as §2

[10] = system: Pdcd4 and PTEN; assay: Western blot of Pdcd4 and PTEN protein in HCT-116 cells; type: cell-based, human; conditions: 50 nM, within 24 hours post-treatment
How it was run: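 HCT-116 cells treated with 50 nM test compound were harvested at 0–36 h. Lysates were TCA/acetone precipitated, redissolved in 8 M urea, and 20 μg protein per lane was separated on 4–12% Bis-Tris gels, then dry-transferred to PVDF. Blots were probed with mouse anti-PDCD4 or anti-PTEN plus rabbit anti-GAPDH (internal control) and detected with IR-dye secondaries.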

[11] = system: pre-miR-21; assay: Differential scanning calorimetry; type: binding; conditions: 30 μM pre-miR-21, 300 μM bPGN
How it was run: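 Pre-miR-21 (30 μM), with or without 300 μM test compound, in 0.25 mM Tris-HCl pH 7.5, 0.25 mM NaCl and 1.5% DMSO, degassed. The cell was pressurised to 30 psi and run through 8 alternating up/down scans at 60°C/hr with a 16 s filter. The first up scan was subtracted, the baseline corrected, and the data fitted to a non-2-state unfolding model to give Tm and enthalpy for each transition.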

[12] = system: pre-miR-21; assay: RT-qPCR of pre-miR-21 expression in HCT-116 cells; type: cell-based, human; conditions: 50 nM, up to 24 hours post-treatment
[13] = system: PTEN; assay: RT-qPCR of PTEN transcript in HCT-116 cells; type: cell-based, human
[14] = biological target: pre-miR-21; assay: Fluorescence displacement assay; type: binding; conditions: data not shown
[15] = system: pre-miR-21; assay: Differential scanning fluorimetry; type: binding; conditions: titration up to 20-25 μM
[16] = XTT, ATCC CRL-1790, 24 hours post-treatment

Sequence of Dicer-mediated processing of pre-miR-21 (Q9UPY3 whole entry): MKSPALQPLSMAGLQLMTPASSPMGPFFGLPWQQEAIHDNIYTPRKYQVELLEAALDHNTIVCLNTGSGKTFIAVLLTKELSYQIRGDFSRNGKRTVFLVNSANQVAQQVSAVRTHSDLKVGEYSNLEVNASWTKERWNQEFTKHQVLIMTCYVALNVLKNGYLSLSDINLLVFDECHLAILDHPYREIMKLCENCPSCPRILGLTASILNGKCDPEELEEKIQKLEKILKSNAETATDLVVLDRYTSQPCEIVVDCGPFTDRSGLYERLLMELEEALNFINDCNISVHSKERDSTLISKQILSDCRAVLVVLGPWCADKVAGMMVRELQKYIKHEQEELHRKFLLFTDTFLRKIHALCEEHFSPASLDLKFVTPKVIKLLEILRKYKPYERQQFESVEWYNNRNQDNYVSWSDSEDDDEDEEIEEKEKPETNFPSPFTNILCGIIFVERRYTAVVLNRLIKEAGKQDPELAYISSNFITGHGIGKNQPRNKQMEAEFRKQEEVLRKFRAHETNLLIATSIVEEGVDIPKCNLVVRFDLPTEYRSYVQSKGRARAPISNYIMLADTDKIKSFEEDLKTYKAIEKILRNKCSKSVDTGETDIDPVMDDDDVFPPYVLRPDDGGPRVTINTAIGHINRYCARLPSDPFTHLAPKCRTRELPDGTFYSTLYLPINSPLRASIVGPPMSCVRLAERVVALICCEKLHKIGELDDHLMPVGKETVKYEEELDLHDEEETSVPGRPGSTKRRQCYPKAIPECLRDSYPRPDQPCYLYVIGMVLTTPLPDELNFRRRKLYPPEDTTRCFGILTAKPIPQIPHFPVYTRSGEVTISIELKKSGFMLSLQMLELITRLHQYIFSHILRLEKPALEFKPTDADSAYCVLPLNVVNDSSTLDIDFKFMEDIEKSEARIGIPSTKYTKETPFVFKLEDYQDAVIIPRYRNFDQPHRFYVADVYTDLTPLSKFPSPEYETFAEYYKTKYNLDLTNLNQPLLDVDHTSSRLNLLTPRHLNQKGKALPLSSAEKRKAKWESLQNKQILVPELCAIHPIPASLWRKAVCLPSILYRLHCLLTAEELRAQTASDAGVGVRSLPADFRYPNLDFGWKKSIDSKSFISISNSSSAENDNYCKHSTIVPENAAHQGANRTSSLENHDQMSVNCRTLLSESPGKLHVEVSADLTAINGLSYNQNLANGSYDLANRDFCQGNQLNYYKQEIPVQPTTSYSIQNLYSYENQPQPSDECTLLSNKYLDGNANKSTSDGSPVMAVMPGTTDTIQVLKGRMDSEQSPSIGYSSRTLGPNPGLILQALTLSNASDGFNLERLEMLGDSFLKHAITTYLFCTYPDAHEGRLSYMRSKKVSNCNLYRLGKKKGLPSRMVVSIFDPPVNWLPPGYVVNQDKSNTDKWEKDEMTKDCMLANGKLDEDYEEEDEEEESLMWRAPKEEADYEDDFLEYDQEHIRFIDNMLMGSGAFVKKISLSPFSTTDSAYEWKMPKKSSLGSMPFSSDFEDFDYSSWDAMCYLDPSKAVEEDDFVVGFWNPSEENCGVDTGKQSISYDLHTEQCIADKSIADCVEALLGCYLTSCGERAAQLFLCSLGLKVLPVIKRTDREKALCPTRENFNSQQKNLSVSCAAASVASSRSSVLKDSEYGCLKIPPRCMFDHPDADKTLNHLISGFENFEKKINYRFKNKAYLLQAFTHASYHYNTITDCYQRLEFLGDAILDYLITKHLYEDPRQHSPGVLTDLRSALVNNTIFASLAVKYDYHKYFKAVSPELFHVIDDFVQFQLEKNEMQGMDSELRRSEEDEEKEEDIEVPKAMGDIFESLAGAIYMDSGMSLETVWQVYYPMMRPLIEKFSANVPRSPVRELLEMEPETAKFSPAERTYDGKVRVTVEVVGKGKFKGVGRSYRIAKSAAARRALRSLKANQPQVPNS

1,5-bis[3-(2-hydroxyethylamino)propylamino]anthracene-9,10-dione hydrochloride [Compound 6]
GI50 [1, 16]: 1100 ± 800 nM | GI50 HCT-116 in words ([2]; XTT, 24 hours post-treatment): high nanomolar | GI50 ([2]; XTT, 24 hours post-treatment): 3200 ± 600 nM

CCCC[C@H]1CCCCCCc2[nH]c(/C=C3\N=CC(c4ccc[nH]4)=C3OC)cc21 [Compound 1, butylcycloheptyl prodiginine]
Tm change of HIV TAR [3]: did not significantly change the Tm | Tm change of pre-miR-638 [4]: did not significantly change the Tm; also recorded: no Tm shift was observed | Tm change of tRNA (Lys,3) [5]: did not significantly change the Tm | shift in Tm in the presence of Dicer ([6]; 50 μM compound, DSF): −2.8 °C | shift in Tm in the presence of Dicer ([6]; 100 μM compound, DSF): −0.6 °C | inhibition of Dicer processing of pre-miR-21, gel shift ([6]; 50 and 100 μM, 10U Dicer per 10 μM pre-miR-21): dose dependent inhibition of Dicer processing | Tm of pre-miR-21 under Dicer reaction conditions ([6]; in the presence of 10 μM compound, DSF): 62.2 °C | GI50 [1, 16]: ≥ 10000 nM | reduction of cell number ([2]; 0.05 μM, 24-hours post-treatment): 55% | cell death ([2]; concentration > 0.5 μM, 24 h): complete cell death | GI50 ([2]; XTT, 24 hours post-treatment): 35 ± 3 nM | IC50 ([2]; read-out: cellular growth inhibitory activity, HCT-116, as restated in text): 35 nM and ~35 nM | PDCD4 transcript upregulation ([7]; by 8 hours post-treatment): 2 fold | PDCD4 transcript upregulation ([7]; by 36 hours post-treatment): 2 – 4 fold | reduction of miR-21 levels [8]: ~ 80% | reduction of expression level of the other tested miRs [9]: ≤ 30% | Pdcd4 and PTEN protein levels [10]: time dependent increase | DSC thermal transition Tm1 of pre-miR-21 in the presence of compound [11]: 42.3 °C | DSC thermal transition Tm2 of pre-miR-21 in the presence of compound [11]: 68.0 °C | pre-miR-21 expression level [12]: did not significantly change | PTEN transcript upregulation ([13]; by 8 hours post-treatment): 2 fold | PTEN transcript upregulation ([13]; by 36 hours post-treatment): 2 – 4 fold

COC1=CC(c2cc3ccccc3[nH]2)=N/C1=C\c1[nH]c(C)cc1C [Compound 2, obatoclax, reference compound]
GI50 ([1]; Homo sapiens, 24 h): ≥ 10000 nM | GI50 ([2]; Homo sapiens, HCT-116, 24 h): 100 ± 10 nM

CCCCCC1=C/C(=C/c2[nH]c(-c3ccc[nH]3)cc2OC)N=C1C [Compound 3, prodigiosin, reference compound]
GI50 ([1]; Homo sapiens, 24 h): ≥ 10000 nM | GI50 ([2]; Homo sapiens, HCT-116, 24 h): 240 ± 40 nM

CC[C@@]1(O)C[C@H](O[C@H]2C[C@H](N(C)C)[C@H](O)[C@H](C)O2)c2c(cc3c(c2O)C(=O)c2c(O)cccc2C3=O)[C@H]1C(=O)OC [Compound 4, aklavin]
GI50 [1, 16]: 1700 ± 400 nM | GI50 HCT-116 in words ([2]; XTT, 24 hours post-treatment): high nanomolar | GI50 ([2]; XTT, 24 hours post-treatment): 570 ± 60 nM

COc1cc2c3c4c1Oc1cc5c(cc1O4)[C@@H](Cc1ccc(O)c(c1)Oc1ccc(cc1)C[C@@H]3N(C)CC2)N(C)CC5 [Compound 5, trigilletine]
GI50 ([1]; Homo sapiens, 24 h): 1000 ± 200 nM | GI50 ([2]; Homo sapiens, HCT-116, 24 h): 3500 ± 500 nM | GI50 HCT-116 in words ([2]; XTT, 24 hours post-treatment): high nanomolar

CN1CCCC2C(c3ccccc3)C(C3=NCCCC3)C(c3ccccc3)CC21 (stereo not drawn) [Compound 7, Lobinaline]
GI50 [1, 16]: > 10000 nM | GI50 ([2]; XTT, 24 hours post-treatment): ≥ 10000 nM

C[C@@H](N)C(=O)N[C@H]1CO[C@H](O)[C@H](N)[C@H]1O [Compound 8, prumycin]
GI50 [1, 16]: 5100 ± 100 nM | GI50 ([2]; XTT, 24 hours post-treatment): ≥ 10000 nM

COc1cc2c3c(cc4ccccc4c3c1OC)N(C)CC2 [Compound 9, dehydronuciferin]
GI50 [1, 16]: > 10000 nM | GI50 ([2]; XTT, 24 hours post-treatment): ≥ 10000 nM

O=c1[nH]cc(F)c(=O)[nH]1 [Compound 10, 5-fluorouracil, reference compound]
GI50 ([1]; Homo sapiens, 24 h): 2000 ± 200 nM | GI50 ([2]; Homo sapiens, HCT-116, 24 h): 720 ± 20 nM

CC1(C)CCC(c2ccc(Cl)cc2)=C(CN2CCN(c3ccc(C(=O)NS(=O)(=O)c4ccc(N[C@H](CCN5CCOCC5)CSc5ccccc5)c(S(=O)(=O)C(F)(F)F)c4)cc3)CC2)C1 [Navitoclax]
apparent binding affinity (Kd app) [14]: did not show apparent binding affinity | interaction with pre-miR-21 in DSF [15]: no significant interaction
